ChEMBL document CHEMBL3044977, “Synthesis and fungicidal activity of enantiomerically pure (R)- and (S)-silicon-containing azole fungicides” (Bioorg Med Chem, 2004)

Legend:
Pyricularia oryzae [1] = assay: Antifungal activity against Magnaporthe oryzae infected compound pre-treated rice seedlings through submerged application assessed as concentration required to prevent rice blast disease development measured per 10 acres after 7 days under greenhouse condition; type: functional
Rhizoctonia solani [2] = assay: Fungicidal activity against Rhizoctonia solani assessed as inhibition of mycelial growth after 24 to 48 hr by agar dilution method; type: functional, organism-based
Outline: (§1)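 Agar dilution on potato dextrose agar. Test compounds were serially diluted in DMSO containing 10% Tween 20, and 0.1 mL of each dilution went into a petri dish with 10 mL of agar medium, which was then solidified. IC50 was taken as the concentration giving 50% inhibition.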

Rhizoctonia solani [3] = assay: Antifungal activity against Rhizoctonia solani infected compound pre-treated rice seedlings through submerged application assessed as concentration required to prevent rice sheath blight disease development measured per 10 acres after 7 days under greenhouse condition; type: functional
Pyricularia oryzae [4] = assay: Fungicidal activity against Magnaporthe oryzae assessed as inhibition of mycelial growth after 24 to 48 hr by agar dilution method; type: functional, organism-based; outline: as §1

Structure (SMILES) | Activity (Pyricularia oryzae [1]) [g] | IC50 (Rhizoctonia solani [2]) [ppm] | Activity (Rhizoctonia solani [3]) [g] | IC50 (Pyricularia oryzae [4]) [ppm]
C[Si](C)(C)C[C@@](O)(Cn1cncn1)c1ccc(F)cc1 | >100 | 0.54 | >100 | 33.5
C[Si](C)(C)C[C@](O)(Cn1cncn1)c1ccc(F)cc1 | 100 | 0.016 | 25 | 0.95
C[Si](C)(C)CC(O)(Cn1cncn1)c1ccc(F)cc1 (racemic) [SIMECONAZOLE] | 100 | 0.042 | 25 | 1.25
